# E-sel inducer: E-selectin induction on HUVECs; P16581; HUVEC E-selectin immunofluorescence imaging; normalized: neutral wells 0, TNF-alpha wells 100; activation, % at 7.58 µM; hit rate 0.37% among 260,000;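 active = mean E-selectin-positive cell signal at least 10% of the positive control, reached in at least 60% of replicates, without over 20% cell loss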
# Target sequence (P16581 whole entry, looked up): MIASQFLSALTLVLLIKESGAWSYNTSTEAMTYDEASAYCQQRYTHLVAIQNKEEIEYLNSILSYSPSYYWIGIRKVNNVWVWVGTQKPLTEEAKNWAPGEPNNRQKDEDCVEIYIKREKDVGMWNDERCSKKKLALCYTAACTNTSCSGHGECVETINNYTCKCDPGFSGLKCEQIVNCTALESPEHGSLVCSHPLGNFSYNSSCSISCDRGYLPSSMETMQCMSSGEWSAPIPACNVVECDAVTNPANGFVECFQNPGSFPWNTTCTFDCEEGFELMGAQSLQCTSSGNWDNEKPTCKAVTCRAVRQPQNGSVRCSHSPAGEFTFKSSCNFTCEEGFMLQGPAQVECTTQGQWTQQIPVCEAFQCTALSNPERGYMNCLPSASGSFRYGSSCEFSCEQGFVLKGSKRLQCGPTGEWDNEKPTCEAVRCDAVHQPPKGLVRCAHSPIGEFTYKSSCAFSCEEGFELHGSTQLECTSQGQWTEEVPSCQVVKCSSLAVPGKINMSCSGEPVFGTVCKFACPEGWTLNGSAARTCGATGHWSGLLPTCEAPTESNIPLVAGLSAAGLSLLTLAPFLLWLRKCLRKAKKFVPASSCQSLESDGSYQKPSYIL
#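 Assay system: HUVEC, human umbilical vein endothelial cells / Amount: 3,000 HUVEC/well / Controls: TNF-alpha positive control, DMSO neutral control / Compound dosing: single concentration / Medium: EGM-2 over gelatin coat / Evaluation: percent E-selectin-positive cells / Signal: immunofluorescence imaging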
# An asterisk follows results filed as active. The full list was thinned out, with hits kept by preference.
SMILES,E-sel inducer
CCC(=O)N(C)C[C@H]1Oc2ncc(Br)cc2C(=O)N([C@@H](C)CO)C[C@H]1C,90*
Cc1ccc(S(=O)(=O)N(C)C[C@H]2OCCCC[C@H](C)Oc3ccc(NS(C)(=O)=O)cc3C(=O)N([C@@H](C)CO)C[C@H]2C)cc1,0
Cc1ccc(S(=O)(=O)N(C)C[C@H]2Oc3ccc(NC(=O)CCCN(C)C)cc3C(=O)N([C@H](C)CO)C[C@H]2C)cc1,282*
C[C@@H]1CCCCO[C@H](CN(C)C(=O)Nc2ccc3c(c2)OCO3)[C@H](C)CN([C@@H](C)CO)C(=O)c2cc(NC(=O)Cc3ccccc3)ccc2O1,0
COc1ccc(CN(C)C[C@H]2Oc3ccc(NC(=O)c4ccncc4)cc3CC(=O)N([C@@H](C)CO)C[C@@H]2C)cc1,0
CC(Sc1ncnc2sc(-c3ccccc3)cc12)C(=O)N1CCNC1=O (configuration not stated),39*
C[C@H](CO)N1C[C@H](C)[C@H](CN(C)C(=O)Nc2ccc(F)cc2)Oc2c(NC(=O)c3nc4ccccc4s3)cccc2C1=O,0
COc1ccc(S(=O)(=O)N(C)C[C@H]2OCc3ccccc3-c3ccccc3C(=O)N([C@@H](C)CO)C[C@H]2C)cc1,0
C[C@@H]1CN([C@H](C)CO)C(=O)c2cccc(NC(=O)Nc3ccc4c(c3)OCO4)c2O[C@@H]1CN(C)C(=O)Nc1ccc(C(F)(F)F)cc1,60*
O=C(C[C@H]1CC[C@H]2[C@@H](COC[C@H](O)CN2C(=O)Cc2ccccc2)O1)NC1CCCC1,0
COc1ccc(-c2nc(NC(=O)CSCCO)sc2C)cc1,0
C[C@@H]1CN([C@H](C)CO)C(=O)Cc2cc(NC(=O)Nc3ccc(F)cc3)ccc2O[C@@H]1CN(C)Cc1ccncc1,44*
C[C@@H]1CN([C@@H](C)CO)C(=O)c2cccc(NC(=O)Nc3ccc(C(F)(F)F)cc3)c2O[C@@H]1CN(C)C(=O)Nc1ccc2c(c1)OCO2,0
C[C@H]1CN([C@@H](C)CO)C(=O)c2cc(C3=CCCC3)cnc2O[C@@H]1CN(C)C(=O)Nc1ccccc1,0
CC(C)NC(=O)Nc1ccc2c(c1)C(=O)N([C@H](C)CO)C[C@@H](C)[C@@H](CN(C)Cc1ccc(C(F)(F)F)cc1)O2,-20
C[C@H](CO)N1C[C@H](C)[C@@H](CN(C)C(=O)Nc2ccc(C(F)(F)F)cc2)Oc2ccc(NC(=O)c3ccncc3)cc2CC1=O,9
Cc1noc(C)c1NC(=O)N(C)C[C@@H]1Oc2ccc(NC(=O)c3ccncc3)cc2C(=O)N([C@@H](C)CO)C[C@H]1C,6
C[C@@H]1CCCCO[C@H](CN(C)S(=O)(=O)c2ccc(Cl)cc2)[C@@H](C)CN([C@@H](C)CO)C(=O)c2cc(NC(=O)Cc3ccccc3)ccc2O1,0
COC(=O)C[C@@H]1C[C@@H]2c3cc(NC(=O)C4CCOCC4)ccc3O[C@@H]2[C@@H](CO)O1,0
C[C@@H]1CN([C@H](C)CO)C(=O)c2cc(C3=CCCCC3)cnc2O[C@H]1CN(C)C(=O)c1cccc(F)c1,0
C[C@@H]1CN([C@H](C)CO)C(=O)c2cc(C3=CCCC3)cnc2O[C@@H]1CN(C)C(=O)Nc1ccccc1,59*
O=C(c1cnccn1)N1CC[C@@H]2[C@H]1c1cc(-c3ccccc3)ccc1N[C@@H]2CO,-1
C[C@H]1CN([C@@H](C)CO)C(=O)Cc2cc(NC(=O)Cc3ccccc3)ccc2O[C@H]1CN(C)C(=O)Nc1cccc2ccccc12,12
COCCCNC(=O)c1ccc2c(=O)n(Cc3ccccc3OC)c(=S)[nH]c2c1,0
Cc1ccc(S(=O)(=O)Nc2cccc3c2O[C@H](CN(C)C(=O)Nc2ccc4c(c2)OCO4)[C@H](C)CN([C@H](C)CO)C3=O)cc1,0
SMILES,E-sel inducer
COc1ccc(S(=O)(=O)Nc2ccc3c(c2)C(=O)N([C@H](C)CO)C[C@H](C)[C@H](CN(C)Cc2ccc(Cl)c(Cl)c2)O3)cc1,5
C[C@@H]1CN([C@@H](C)CO)C(=O)c2cc(C3=CCCC3)cnc2O[C@H]1CN(C)C(=O)Nc1ccccc1,0
CCCCc1c(C)nc2ccc(Br)cc2c1SC(N)N,6
COc1ccc(NC(=O)Nc2ccc3c(c2)C(=O)N([C@H](C)CO)C[C@@H](C)[C@H](CN(C)C(=O)NC(C)C)O3)cc1,0
O=C(COC(=O)COc1ccc(Br)cc1)NCCC1=CCCCC1,1
Cc1noc(C)c1S(=O)(=O)Nc1cccc2c1O[C@@H](CN(C)Cc1ccccc1)[C@@H](C)CN([C@@H](C)CO)C2=O,0
C[C@H]1CN([C@@H](C)CO)C(=O)c2cc(NS(=O)(=O)c3cccs3)ccc2O[C@H]1CN(C)C(=O)Nc1ccccc1,0
COc1ccc(S(=O)(=O)N(C)C[C@@H]2Oc3ccc(NC(=O)CCCN(C)C)cc3C(=O)N([C@@H](C)CO)C[C@@H]2C)cc1,57*
CCC(=O)N1C[C@H](C)[C@H](OC)CN(C)C(=O)c2cc(NS(C)(=O)=O)ccc2OC[C@@H]1C,0

# Source: PubChem (Broad Institute)
